According to ChEMBL document CHEMBL2203197, “Design and synthesis of 2-aminothiazole based antimicrobials targeting MRSA” (2012):
Converted amounts (≈) assume the structure as drawn.

Key:
Type in all cases: functional
Staphylococcus aureus [1] = assay: Antibacterial activity against methicillin-resistant Staphylococcus aureus USA-300 after 24 hrs by CLSI broth microdilution method; details: USA-300, 24 h
Outline: (§1)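 Broth microdilution per CLSI in cation-adjusted Mueller–Hinton broth. Plates were incubated 24 h at 37 °C. MIC was taken as the lowest concentration that inhibited growth, judged by turbidity.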

Staphylococcus aureus [2] = assay: Antibacterial activity against methicillin-resistant Staphylococcus aureus RN8175 after 24 hrs by CLSI broth microdilution method; details: RN8175, 24 h; outline: as §1
Staphylococcus aureus [3] = assay: Antibacterial activity against methicillin-resistant Staphylococcus aureus UAMS-1 after 24 hrs by CLSI broth microdilution method; details: UAMS-1, 24 h; outline: as §1
Escherichia coli = assay: Antibacterial activity against Escherichia coli C600 N/puc19 after 24 hrs by CLSI broth microdilution method; details: C600 N/puc19, 24 h
Outline: (§2)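 Broth microdilution per CLSI in cation-adjusted Mueller–Hinton broth. MIC was taken as the lowest concentration inhibiting visible growth (turbidity).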

Acinetobacter baumannii = assay: Antibacterial activity against Acinetobacter baumannii UNMC 8872 after 24 hrs by CLSI broth microdilution method; details: UNMC 8872, 24 h; outline: as §2

Work on `Nc1nc(-c2ccc3ccccc3c2)cs1` yielded an MIC (Staphylococcus aureus [1]) of over 256 µg/mL, an MIC (Staphylococcus aureus [2]) of over 256 µg/mL and an MIC (Staphylococcus aureus [3]) of 256 µg/mL (≈ 1130 µM). For the same compound, the MIC (Escherichia coli) was over 256 µg/mL.

In the case of `COc1ccc(-c2csc(N)n2)cc1`, the MIC (Staphylococcus aureus [1]) is reported as over 256 µg/mL, the MIC (Staphylococcus aureus [2]) is reported as over 256 µg/mL and the MIC (Escherichia coli) is reported as over 256 µg/mL.

Work on `Nc1nc(-c2cc3ccccc3o2)cs1` yielded an MIC (Staphylococcus aureus [1]) of over 256 µg/mL, an MIC (Staphylococcus aureus [2]) of over 256 µg/mL and an MIC (Staphylococcus aureus [3]) of 256 µg/mL (≈ 1180 µM). The MIC (Escherichia coli) was over 256 µg/mL.

For `O=S(=O)(Nc1nc(-c2ccccc2Br)cs1)c1ccccc1`, the MIC (Staphylococcus aureus [1]) was 128 µg/mL (≈ 324 µM), the MIC (Staphylococcus aureus [2]) was 32 µg/mL (≈ 81 µM) and the MIC (Escherichia coli) was over 256 µg/mL.

For `Nc1nc(-c2cccc(-c3cccc(C(=O)O)c3)c2)cs1`, the MIC (Staphylococcus aureus [1]) was over 256 µg/mL, the MIC (Acinetobacter baumannii) was over 256 µg/mL and the MIC (Staphylococcus aureus [2]) was over 256 µg/mL. The MIC (Escherichia coli) was over 256 µg/mL.

`Nc1nc(-c2cccc(-c3ccc(C(=O)O)cc3)c2)cs1` showed an MIC (Staphylococcus aureus [1]) of over 256 µg/mL, an MIC (Acinetobacter baumannii) of over 256 µg/mL and an MIC (Staphylococcus aureus [2]) of over 256 µg/mL. The MIC (Escherichia coli) was over 256 µg/mL.

`COC(=O)c1ccccc1-c1cccc(-c2csc(N)n2)c1` was tested, and the MIC (Staphylococcus aureus [1]) was over 256 µg/mL, the MIC (Staphylococcus aureus [2]) was over 256 µg/mL and the MIC (Staphylococcus aureus [3]) was over 256 µg/mL. The MIC (Escherichia coli) was over 256 µg/mL.

With `CCOC(=O)COc1cccc(-c2cccc(-c3csc(N)n3)c2)c1` the MIC (Staphylococcus aureus [1]) was over 256 µg/mL, the MIC (Staphylococcus aureus [2]) was over 256 µg/mL and the MIC (Escherichia coli) was over 256 µg/mL.

Work on `CCOC(=O)COc1ccc(-c2cccc(-c3csc(N)n3)c2)cc1` yielded an MIC (Staphylococcus aureus [1]) of over 256 µg/mL, an MIC (Staphylococcus aureus [2]) of 256 µg/mL (≈ 722 µM) and an MIC (Escherichia coli) of over 256 µg/mL.

Compound `CCOC(=O)CCc1ccc(-c2cccc(-c3csc(N)n3)c2)cc1` has an MIC (Staphylococcus aureus [1]) of over 256 µg/mL, an MIC (Staphylococcus aureus [2]) of 256 µg/mL (≈ 726 µM) and an MIC (Escherichia coli) of over 256 µg/mL.

`Nc1nc(-c2cccc(-c3cccc(OC(F)(F)F)c3)c2)cs1` gave an MIC (Staphylococcus aureus [1]) of 8 µg/mL (≈ 23.8 µM), an MIC (Staphylococcus aureus [2]) of 4 µg/mL (≈ 11.9 µM) and an MIC (Escherichia coli) of over 256 µg/mL.

`O=S(=O)(Nc1nc(-c2ccc(Br)cc2)cs1)c1ccccc1` showed an MIC (Staphylococcus aureus [1]) of 64 µg/mL (≈ 162 µM), an MIC (Acinetobacter baumannii) of over 256 µg/mL and an MIC (Staphylococcus aureus [2]) of 16 µg/mL (≈ 40.5 µM). It also gave an MIC (Escherichia coli) of over 256 µg/mL.

In the case of `CCOC(=O)c1cccc(-c2cccc(-c3csc(N)n3)c2)c1`, the MIC (Staphylococcus aureus [1]) is reported as over 256 µg/mL, the MIC (Acinetobacter baumannii) is reported as over 256 µg/mL and the MIC (Staphylococcus aureus [2]) is reported as over 256 µg/mL. For the same compound, the MIC (Escherichia coli) was over 256 µg/mL.

`Nc1nc(-c2ccc(-c3cccc(OC(F)(F)F)c3)cc2)cs1` gave an MIC (Staphylococcus aureus [1]) of over 256 µg/mL, an MIC (Staphylococcus aureus [2]) of 2 µg/mL (≈ 5.95 µM) and an MIC (Escherichia coli) of over 256 µg/mL.

`CCOC(=O)c1cccc(-c2ccccc2-c2csc(N)n2)c1` was tested, and the MIC (Staphylococcus aureus [1]) was 256 µg/mL (≈ 789 µM), the MIC (Acinetobacter baumannii) was over 256 µg/mL and the MIC (Staphylococcus aureus [2]) was 32 µg/mL (≈ 98.6 µM). It also gave an MIC (Escherichia coli) of over 256 µg/mL.

`Nc1nc(-c2ccccc2-c2cccc(OC(F)(F)F)c2)cs1` was tested, and the MIC (Staphylococcus aureus [1]) was 16 µg/mL (≈ 47.6 µM), the MIC (Staphylococcus aureus [2]) was 16 µg/mL (≈ 47.6 µM) and the MIC (Escherichia coli) was over 256 µg/mL.

With `CC(=O)OCC1=C(C(=O)O)N2C(=O)[C@@H](NC(=O)c3cccc(-c4csc(N)n4)c3)C2SC1` (stereo not given in full) the MIC (Staphylococcus aureus [1]) was 256 µg/mL (≈ 539 µM), the MIC (Staphylococcus aureus [2]) was 16 µg/mL (≈ 33.7 µM) and the MIC (Staphylococcus aureus [3]) was 256 µg/mL (≈ 539 µM). For the same compound, the MIC (Escherichia coli) was over 256 µg/mL.

In the case of `O=S(=O)(Nc1nc2c(s1)CCCC2)c1cccc(C(F)(F)F)c1`, the MIC (Staphylococcus aureus [1]) is reported as over 256 µg/mL, the MIC (Staphylococcus aureus [2]) is reported as over 256 µg/mL and the MIC (Staphylococcus aureus [3]) is reported as over 256 µg/mL. It also gave an MIC (Escherichia coli) of over 256 µg/mL.

For `CCOC(=O)c1cccc(-c2ccc3sc(N)nc3c2)c1`, the MIC (Staphylococcus aureus [1]) was over 256 µg/mL, the MIC (Staphylococcus aureus [2]) was over 256 µg/mL and the MIC (Staphylococcus aureus [3]) was over 256 µg/mL. It also gave an MIC (Escherichia coli) of over 256 µg/mL.

In the case of `Nc1nc2cc(-c3cccc(OC(F)(F)F)c3)ccc2s1`, the MIC (Staphylococcus aureus [1]) is reported as 8 µg/mL (≈ 25.8 µM), the MIC (Staphylococcus aureus [2]) is reported as 8 µg/mL (≈ 25.8 µM) and the MIC (Escherichia coli) is reported as over 256 µg/mL.

In the case of `Nc1nc2ccc(-c3cccc(OC(F)(F)F)c3)cc2s1`, the MIC (Staphylococcus aureus [1]) is reported as 16 µg/mL (≈ 51.6 µM), the MIC (Staphylococcus aureus [2]) is reported as 8 µg/mL (≈ 25.8 µM) and the MIC (Escherichia coli) is reported as over 256 µg/mL.

`Nc1nc(-c2ccc(OC(F)(F)F)cc2)cs1` gave an MIC (Staphylococcus aureus [1]) of 64 µg/mL (≈ 246 µM), an MIC (Staphylococcus aureus [2]) of 64 µg/mL (≈ 246 µM) and an MIC (Escherichia coli) of over 256 µg/mL.

`Nc1nc(-c2ccc(N3CCOCC3)cc2)cs1` gave an MIC (Staphylococcus aureus [1]) of over 256 µg/mL, an MIC (Staphylococcus aureus [2]) of 256 µg/mL (≈ 980 µM) and an MIC (Staphylococcus aureus [3]) of 128 µg/mL (≈ 490 µM). It also gave an MIC (Escherichia coli) of over 256 µg/mL.

Work on `Fc1cccc(Nc2nc(-c3ccc(N4CCOCC4)cc3)cs2)c1` yielded an MIC (Staphylococcus aureus [1]) of over 256 µg/mL, an MIC (Staphylococcus aureus [2]) of over 256 µg/mL and an MIC (Staphylococcus aureus [3]) of 256 µg/mL (≈ 720 µM). It also gave an MIC (Escherichia coli) of over 256 µg/mL.

With `Nc1nc(-c2ccc(N3CCCC3)cc2)cs1` the MIC (Staphylococcus aureus [1]) was over 256 µg/mL, the MIC (Staphylococcus aureus [2]) was over 256 µg/mL and the MIC (Staphylococcus aureus [3]) was 256 µg/mL (≈ 1040 µM). The MIC (Escherichia coli) was over 256 µg/mL.

`Fc1cccc(Nc2nc(-c3ccc(N4CCCC4)cc3)cs2)c1` showed an MIC (Staphylococcus aureus [1]) of over 256 µg/mL, an MIC (Staphylococcus aureus [2]) of over 256 µg/mL and an MIC (Staphylococcus aureus [3]) of 2 µg/mL (≈ 5.89 µM). For the same compound, the MIC (Escherichia coli) was over 256 µg/mL.

`Fc1cccc(Nc2nc(-c3cccc(Br)c3)cs2)c1` was tested, and the MIC (Staphylococcus aureus [1]) was 4 µg/mL (≈ 11.5 µM), the MIC (Staphylococcus aureus [2]) was 4 µg/mL (≈ 11.5 µM) and the MIC (Staphylococcus aureus [3]) was 2 µg/mL (≈ 5.73 µM). The MIC (Escherichia coli) was over 256 µg/mL.

For `O=S(=O)(Nc1nc(C23CC4CC(CC(C4)C2)C3)cs1)c1cccc(C(F)(F)F)c1`, the MIC (Staphylococcus aureus [1]) was over 256 µg/mL, the MIC (Staphylococcus aureus [2]) was over 256 µg/mL and the MIC (Staphylococcus aureus [3]) was 128 µg/mL (≈ 289 µM). It also gave an MIC (Escherichia coli) of over 256 µg/mL.

`O=S(=O)(Nc1nc(-c2ccccc2F)cs1)c1ccccc1` gave an MIC (Staphylococcus aureus [1]) of 128 µg/mL (≈ 383 µM), an MIC (Staphylococcus aureus [2]) of 32 µg/mL (≈ 95.7 µM) and an MIC (Escherichia coli) of over 256 µg/mL.

`COC(=O)c1cccc(-c2csc(N)n2)c1` was tested, and the MIC (Staphylococcus aureus [1]) was over 256 µg/mL, the MIC (Staphylococcus aureus [2]) was over 256 µg/mL and the MIC (Escherichia coli) was over 256 µg/mL.

In the case of `COC(=O)c1ccc(-c2csc(N)n2)cc1`, the MIC (Staphylococcus aureus [1]) is reported as over 256 µg/mL, the MIC (Staphylococcus aureus [2]) is reported as 128 µg/mL (≈ 546 µM) and the MIC (Escherichia coli) is reported as over 256 µg/mL.

For `CO/N=C(\C(=O)N[C@@H]1C(=O)N2C(C(=O)O)=C(CSc3nc(=O)c(O)nn3C)CS[C@H]12)c1csc(N)n1` [CEFTRIAXONE], the MIC (Staphylococcus aureus [1]) was 128 µg/mL (≈ 231 µM), the MIC (Acinetobacter baumannii) was 8 µg/mL (≈ 14.4 µM) and the MIC (Staphylococcus aureus [2]) was 16 µg/mL (≈ 28.9 µM). It also gave an MIC (Staphylococcus aureus [3]) of 8 µg/mL (≈ 14.4 µM) and an MIC (Escherichia coli) of 2 µg/mL (≈ 3.61 µM).
